This is a sample that favours compounds with a hit; in the whole collection about 2.9% have one here.
S1P3 ag: human S1P3 receptor agonists, primary screen, cell-based, primary and confirmation, NFAT-BLA reporter; S1P3 NFAT-BLA reporter cells, agonism, FRET ratio; relative to 1 µM S1P, basal subtracted; activation, % at 4.5 µM; actives 0.1% (n = 60,000);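 active = activation above the screen-wide mean plus 3 SD, cut at about 4.5% in these data, passing the limit was not always enough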
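Measure – % activation relative to 1 µM S1P (100%), per plate · System – stable CHO line with human S1P3, Gα16, NFAT-BLA reporter · Timing – cells plated overnight, compound 4 h 37 °C, substrate 2 h RT · Technique – fluorescent BLA substrate, ex 405 nm, em 460/535 nm ratio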
5HT1a antag: human 5-HT1a receptor antagonists, primary screen, cell-based, CHO, Ga15 NFAT-bla reporter; CHO 5-HT1a Ga15 NFAT-bla reporter, antagonist mode; inhibition, % at 10 µM; actives 0.68% (n = 62,000); AID 612, 2007;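 active = inhibition above the mean of all tested compounds plus 3 SD, cut at about 43% in these data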;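 note: receptor stimulated by 5-CT agonist at 100 nM near EC80; beta-lactamase reporter measured by ratiometric fluorescence of a cleavable substrate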
HTR1E antagonist: 5-HT1E receptor antagonists, primary screen, cell-based, HTS; 5-hydroxytryptamine receptor 1E (Homo sapiens), P28566; CHO 5-HT1E Ga15 NFAT-bla reporter, FRET, antagonist; inhibition, % at 6 µM; actives 0.99% (n = 65,000);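 active = inhibition above a set limit, the mean inhibition across every tested compound plus 3 SD, cut at about 29% in these data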;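 note: signal is the 460 over 535 nm emission ratio of beta-lactamase substrate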
5HT1E ag: 5-HT1E receptor agonists, primary screen, cell-based, HTS. 5-hydroxytryptamine receptor 1E (Homo sapiens), P28566. CHO 5-HT1E Ga15 NFAT-bla reporter, FRET; 0% DMSO wells, 100% control agonist wells. activation, % at 6 µM. actives 0.69% (n = 65,000). AID 574, 2007;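 active = activation above a set limit, the screen-wide mean activation plus 3 SD, cut at about 8.5% in these data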
HTR1A agonist: human 5-HT1a receptor agonists, primary screen, cell-based, CHO, Ga15 NFAT-bla reporter; CHO 5-HT1a Ga15 NFAT-bla reporter, FRET ratio; 0% basal, 100% maximal reference agonist; activation, % at 10 µM; actives 0.56% (n = 65,000); AID 567, 2006;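 active = activation above the screen-wide mean activation plus 3 SD, cut at about 19% in these data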
S1P1 ag-PAM: S1P1 agonists and agonism potentiators, primary screen, cell-based, primary and confirmation screens, CRE-bla reporter; Sphingosine 1-phosphate receptor 1 (Homo sapiens), P21453; S1P1 CRE-bla cells, forskolin, beta-lactamase FRET, potentiator mode; S1P1 agonist co-added at EC20, 2 nM; 100% = saturating reference agonist, 0% = basal; activation, % at 9.5 µM; actives 0.57% (n = 56,000);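 active = activation above a cutoff set at the mean activation of all tested compounds plus 3 SD, cut at about 54% in these data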;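 note: forskolin at 4 µM as EC80 and the EC20 agonist is SEW2871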
Target sequence (P21453 whole entry, looked up): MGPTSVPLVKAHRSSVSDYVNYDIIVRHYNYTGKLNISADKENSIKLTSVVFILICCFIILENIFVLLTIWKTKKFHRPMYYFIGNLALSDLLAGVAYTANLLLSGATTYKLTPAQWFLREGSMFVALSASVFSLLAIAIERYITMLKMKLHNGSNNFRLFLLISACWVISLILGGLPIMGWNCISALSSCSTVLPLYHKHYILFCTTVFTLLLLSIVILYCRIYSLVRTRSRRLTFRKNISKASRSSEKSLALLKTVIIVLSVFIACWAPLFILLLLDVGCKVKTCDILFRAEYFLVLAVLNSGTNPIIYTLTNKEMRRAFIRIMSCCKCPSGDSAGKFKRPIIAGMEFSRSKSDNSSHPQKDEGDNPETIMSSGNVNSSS
Hits are given with their value; n = inactive; x = no result shown.

SMILES	S1P3 ag	5HT1a antag	HTR1E antagonist	5HT1E ag	HTR1A agonist	S1P1 ag-PAM
COc1cccc2sc(Nc3nnc(-c4cccs4)o3)nc12	n	46	n	n	n	n
OCCCc1nc2n(n1)C(c1ccccc1Cl)C=C(c1cccs1)N2 (stereo not given)	n	44	50	n	n	n
CCN(C(=O)c1ccc(C(C)(C)C)cc1)c1nnc(Cn2nnc3ccccc32)s1	n	n	n	n	n	130
COc1cc2c(cc1NC(=O)CC1SC(N3CCCC3)=NC1=O)oc1ccccc12 (stereo not given)	n	n	n	n	n	n
CSc1nc2ccc(NC(=O)C3CCCO3)cc2s1 (stereo not given)	n	n	n	52	n	n
Cc1c(C(=O)OCc2ccccc2)[nH]c2c1C(=O)CC(c1ccco1)C2 (stereo not given)	n	58	84	n	n	n
COc1ccc(NS(=O)(=O)c2cc(OC)ccc2NC(=O)c2cc(C)oc2C)cc1	n	n	n	n	n	n
COc1ccc(NC(=O)C2CCN(Cc3cnn(-c4ccccc4)c3-n3cccc3)CC2)cc1OC	x	n	n	n	n	x
Cc1cc(/C=N/n2cnnc2)c(C)n1-c1cc(Cl)ccc1Cl	n	52	40	n	n	n
COc1ccc2[nH]cc(C(O)CN3CCN(c4ccccc4)CC3)c2c1 (stereo not given)	n	n	n	n	n	n
OCCN1CCN(CCCN2c3ccccc3Sc3ccc(C(F)(F)F)cc32)CC1	n	x	n	n	n	n
COCC(=O)Nc1cccc(Br)c1	n	n	n	n	20	x
CCOC(=O)C1=C(C)NC(=O)C(C(N)=O)C1c1ccccc1 (stereo not given)	n	n	n	n	n	n
CC(=O)Nc1nc(=O)c2ccccc2s1	n	47	n	n	n	n
O=C(O)CN1CCN(Cc2ccc(F)cc2Cl)C1=O	n	n	n	n	n	n
O=C(CCN1CCN(c2ccccc2F)CC1)c1ccc(Br)cc1	n	n	n	34.4	n	n
COc1ccc(C(OC(=O)c2ccco2)C(=O)NC2CCCCC2)cc1OC (stereo not given)	n	n	n	n	n	n
Cc1nnc(SC(=O)N2c3ccccc3Sc3ccccc32)s1	n	74.1	n	n	n	115.1
COc1cccc(-c2nnc3n2N=C(c2cc(OC)ccc2OC)CS3)c1	x	n	44	n	n	x
O=C(CSC1=NCCS1)Nc1ccnc2ccccc12	n	n	n	n	n	109
CC(C)c1nc(N2CCOCC2)c(C#N)c2c1CCCC2	n	n	n	n	n	x
Cc1cc(-n2c(=O)c(C#N)cc3c(=O)n4ccccc4nc32)no1	10.6	n	n	18.9	72.3	n
CCN(CC)c1nc(N2CCOCC2)c(C#N)c2c1CN(C)CC2	n	x	n	52	n	n
COc1ccccc1N1CCN(C(=O)N2CCOCC2)CC1	n	n	n	n	n	n
Fc1ccccc1N1CCN(c2ncnc3[nH]ncc23)CC1	n	n	n	n	310	n
SMILES	S1P3 ag	5HT1a antag	HTR1E antagonist	5HT1E ag	HTR1A agonist	S1P1 ag-PAM
Cc1nc(N2CCN(C)CC2)[nH]c(=O)c1Cc1cccc2ccccc12	n	n	n	n	n	n
Nc1ccc(-c2n[nH]c(=O)c3ccccc23)cc1N	x	n	n	n	n	x
COc1ccc(C2=NOC(C(=O)NCc3ccccc3)C2)cc1 (stereo not given)	n	n	39	n	n	n
CCOc1ccccc1CN(Cc1ccco1)S(=O)(=O)c1ccc(-n2cnnn2)c(OC)c1	n	54	n	n	n	n
COc1cccc(-c2nnc3sc(C4CCCCC4)nn23)c1	n	x	n	n	n	80
OC1CCN(c2c3c(nc4cc(-c5cccc(F)c5)nn24)CCCC3)CC1	x	n	31	n	n	x
CC1(C)CC(=O)C(C=Nc2ccc(Cl)cn2)=C(O)C1	n	x	n	n	n	n
O=C(Nc1cccnc1)C(Cc1ccccc1)n1cccc1 (stereo not given)	n	n	n	n	n	n
O=C(CN1C(=O)CC(c2ccccc2)=Nc2ccccc21)NCc1ccco1	n	n	31	n	n	n
Cc1ccc(-c2nnc(N3CCCCC3)c3ccccc23)cc1S(=O)(=O)N1CCN(C)CC1	n	n	30.6	n	n	n
Cn1c(=O)c2c(nc(Oc3ccc4c(c3)OCO4)n2Cc2ccc(F)cc2)n(C)c1=O	n	x	n	n	n	n
CC(C)C(OC(=O)c1cccs1)C(=O)NCc1ccco1 (stereo not given)	n	n	n	n	n	n
COC(=O)c1c(C)n(-c2ccc(OC)cc2)c2ccc(O)cc12	n	n	n	n	n	66
CC(C)Oc1ccc(C(=O)Nc2ccc(N3CCCC3)cc2)cc1	n	n	n	n	50.4	n
O=C(Cn1ccc2ccccc2c1=O)NCCC(=O)NC1CCN(Cc2ccccc2)CC1	n	n	n	11	n	n
CC(C)=CC1C(C(=O)Nc2ccc(Br)cn2)C1(C)C (stereo not given)	n	n	n	n	n	n
O=C(COC(=O)c1ccco1)Nc1cccc(Br)c1	x	n	n	n	n	x
c1cnc(Oc2ccc(-c3nnco3)cc2)cn1	n	n	n	n	n	n
COCC(=O)N(Cc1cc2cc(OC)ccc2[nH]c1=O)c1ccc(C)cc1	n	n	n	n	n	n
CC1CCN(c2oc(-c3ccccc3Cl)nc2C#N)CC1	n	x	36.6	n	n	n
CCCCN(C)CCNC(=O)Cn1ncc2c(=O)oc3ccc(C)cc3c21	n	n	n	10	n	n
CC(=O)c1sc(NC(=O)C2(F)C(F)(F)C(F)(F)C(F)(F)C(F)(F)C2(F)F)nc1C	n	65	n	n	n	111
Cc1nn(C(C)C(=O)N2CCN(c3ccccn3)CC2)c(=O)c2cc3occc3n12 (stereo not given)	n	n	n	n	n	n
O=S(=O)(NC1CCCC1)c1cccc(S(=O)(=O)N2CCC(n3nnc4ccccc43)CC2)c1	n	n	n	n	n	n
CCOc1ccccc1C(=O)Nc1nnc(C(C)C)s1	n	n	32.6	n	n	n
Brc1ccccc1-c1nnc(CSc2nnc3sc4ccccc4n23)o1	x	n	n	n	n	x
CCCCCn1c(NCc2ccco2)nc2ccccc21	n	n	n	22	n	n
CCN(C1CCCCC1)S(=O)(=O)c1ccc(S(=O)(=O)NCc2ccncc2)cc1	n	n	n	n	n	88
CC(NS(=O)(=O)c1ccccc1)C(=O)Nc1nccs1 (stereo not given)	n	n	n	n	267.5	n

Screening results from PubChem.
